This passage reports cytotoxicity results from ChEMBL document CHEMBL4513216, “Probing the Open Global Health Chemical Diversity Library for Multistage-Active Starting Points for Next-Generation Antimalarials” (ACS Infect Dis, 2020).

The series in a line: Toxicity liver stage against HepG2, at 10uM. More on the design: test concentration 10 uM, cell line HepG2-A16-CD81EGFP. Type of series: cell-based. To be noted: human, HepG2-A16-CD81EGFP cells; read-out: INHIBITION
An outline of the steps:
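Uninfected HepG2-A16-CD81EGFP cells, 3 × 10^3 per well, 1536-well, plated on prespotted compound at 10 μM final, parasite-free screening media added to match infected plates; puromycin 10 μM positive, DMSO 0.5% negative; run in parallel with 48 h PbLuc assay at 37 °C, 5% CO2; viability by CellTiter-Glo luminescence, normalized to controls.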
As to `CN1CCOC[C@H]1c1nc(-c2ccncc2)c[nH]1`, the cytotoxicity at 10 µM worked out at 2.23%.
The figure for `Cc1nc(N2CCN(C)CC2)ncc1C(=O)N1CCCCCC1` is -3.48%.
`COc1ccc2c(c1)CN(Cc1ccco1)C(=O)CCN2CC(C)(C)O`: the cytotoxicity at 10 µM was -7.08%.
Then `Cc1cccc2c1ccn2CC(=O)NC[C@@H]1CCCN2CCCC[C@H]12`, with 3.14%; and `COc1ccc(-c2n[nH]c(C)c2CC(=O)NCC2CCOCC2)cc1`, with -4.28%.
On to `CSc1ccc(C2SCC(=O)Nc3c2c(=O)[nH]n3C2CCOCC2)cc1` (stereo unspecified), for which the cytotoxicity at 10 µM was -14.9%.
The figure for `O=c1[nH]c2c(c(=O)n1C1CCCCC1)CCC2NCc1ccccc1` (stereo unspecified) is -5.43%.
Consider `CN(C)c1ccc(C(=O)N2CCC(c3cc4cnccc4[nH]3)CC2)cc1`, for which the cytotoxicity at 10 µM turned out to be 1.12%.
Then `Nc1nccc(C2CCCCN2Cc2cccc(F)c2)n1` (stereo unspecified), with -4%.
The figure for `CC(Sc1nncn1C)C(=O)NCCCOc1ccc(F)cc1` (stereo unspecified) is -49.2%; for `O=C(c1ccccn1)N1CCN(C(c2ccccc2)C(F)(F)F)CC1` (stereo unspecified) it is -8.18%.
As for `COCC(C)N1CCN(CCc2ccc3c(c2)CCO3)CC1` (stereo unspecified), the cytotoxicity at 10 µM was 4.16%.
On to `Clc1ccc2c(c1)C=C(CNC1CCc3ncnn3C1)CO2` (stereo unspecified), for which the cytotoxicity at 10 µM was -1.19%.
Take `COCCNc1nnc(S(=O)(=O)CCC(C)(C)C#N)s1`: the cytotoxicity at 10 µM turned out to be 10.7%.
The figure for `CCC(CNC(=O)CNC(C)=O)Oc1cccc(F)c1` (stereo unspecified) is -43.6%; for `CCOc1ncccc1NC(=O)N1CCOCC1C` (stereo unspecified) it is 10.3%; for `Cc1ccc(C(=O)N2CCOC3(CCCC3)C2)c(=O)[nH]1` it is 7.87%.
In the case of `CC(=O)Nc1nc(CN(C)CC2CCCN2c2cccnn2)cs1` (stereo unspecified), the cytotoxicity at 10 µM amounted to 15.1%.
With `CC(C)CNC(=O)c1cc(Br)c2c(c1)OCCO2`, the cytotoxicity at 10 µM turned out to be 6.7%.
The figure for `O=C(NCc1ccccc1CN1CCC(O)CC1)Nc1ccccn1` is 8.52%; for `O=C(CCCOc1ccccc1F)NCCCC(=O)Nc1cn[nH]c1` it is -11.1%.
Then `Cc1ccoc1C(=O)NCCOc1ncc(Cl)cc1Cl`, with 3.02%.
The figure for `CCCN(Cc1ccc(C#N)cc1)Cc1nnsc1Cl` is -58.4%; for `CCCc1nc(CNc2cc(CS(C)(=O)=O)ccc2Cl)no1` it is -2.07%; for `CCOc1ccc(C#N)cc1NCc1cc(C)on1` it is -60.8%.
For the molecule `CC(C)Nc1cccc(CNC(=O)N2CCC[C@@H]2CO)c1`, the cytotoxicity at 10 µM came out at 1.96%.
As to `Cc1cscc1C(=O)Nc1cc(CSCCO)ccn1`, the cytotoxicity at 10 µM is -25.5%.
Then `CS(=O)(=O)c1ccc(C(=O)NCc2nc3cc(F)ccc3[nH]2)cc1`, with -3.34%; and `CC(C)CSCCCNC(=O)C1CCC1`, with -4.47%.
The figure for `CC(=O)N(C)Cc1ccccc1NC(=O)N(C)CCc1cccs1` is -10.4%; for `COCC(C)N(C)C(=O)NC1CCN(c2ncccn2)CC1` (stereo unspecified) it is -12.5%.
The figure for `CS(=O)(=O)Cc1nc(CN2CCC(C(F)(F)F)CC2)cs1` is -10.9%; for `CC(C)(C)OC(=O)N1CCCc2ccc(NCc3ncc[nH]3)cc21` it is -5.99%; for `CN(CCc1cccs1)C1CCCN(Cc2noc(C3CC3)n2)C1` (stereo unspecified) it is -12.5%.
With `Cn1ccnc1C(=O)NC[C@H]1OC[C@@H]2CCN(S(C)(=O)=O)C[C@@H]21`, the cytotoxicity at 10 µM was -101%.
In the case of `CCS(=O)(=O)N1CCCn2nnc(CNC(C)=O)c2C1`, the cytotoxicity at 10 µM was -113%.
With `O=C(CC1CC1)N1CCC2(CCCN(c3ncccn3)C2)CC1`, the cytotoxicity at 10 µM was -71%.
Then `Cc1cc(NC(=O)CNCc2csc(-c3cnccn3)n2)ccc1Cl`, with -3.52%; and `Cc1cc(N2CCN(C(=O)Cc3ccc4c(c3)OCO4)CC2)cc(C)n1`, with -18%; and `CC(C)(C)c1oc(C(N)=O)cc1CN1CCCCC(N)C1` (stereo unspecified), with 5.94%.
In the case of `CC(=O)c1ccc(CN2CC(Oc3ccccc3C)C2)cc1`, the cytotoxicity at 10 µM is -4.73%.
For `COc1ccc(F)c(CN2CCCC(O)(CNCc3ccon3)C2=O)c1` (stereo unspecified), the cytotoxicity at 10 µM was found to be 53.6%.
Take `CN1CCN(C(=O)NCCc2ccc(F)cc2)[C@H]2CS(=O)(=O)C[C@H]21`: the cytotoxicity at 10 µM was determined as 10.8%.
The figure for `O=C1NCCN2CCN(Cc3ccc(Cl)c(Cl)c3)CC12` (stereo unspecified) is -4.92%; for `O=c1cc(C2CCNCC2)nc(Cc2cccc(Cl)c2)[nH]1` it is -0.869%.
The figure for `O=C(C1CC1)N1CCc2c(ncnc2NCCc2nc3c(s2)CCC3)C1` is -1.05%; for `CN(C)C(=O)c1ccc2c(c1)nc(N1CC[C@H](O)C1)n2C` it is -18.8%; for `CCCN1CCC(N2CCC(Cn3cc(C4CC4)nn3)CC2)CC1` it is -1.98%.
In the case of `O=C(c1cnc(-c2cccnc2)nc1)N1CCSCC1`, the cytotoxicity at 10 µM worked out at 0.431%.
The figure for `O=C(Nc1ccc(I)cc1C(=O)NCCN1CCOCC1)c1ccco1` is 0.512%; for `CC(=O)Nc1ccc(CNC(=O)CNCc2snnc2C)cc1` it is 8.43%; for `CN(Cc1nc(Cc2ccccc2F)no1)CC1Cc2ccccc2O1` (stereo unspecified) it is -5.19%.
The figure for `Cc1nc(N2CCC(C(O)c3nccn3C)CC2)c2c(C)noc2n1` (stereo unspecified) is 7.54%.
As to `O=C(NCC(F)F)c1ccc(S(=O)(=O)NCCc2ccncc2)cc1`, the cytotoxicity at 10 µM was -7.88%.
Then `CCC(O)Cn1cc(C2=CCN(Cc3cc(O)nc(C)n3)CC2)cn1` (stereo unspecified), with -9.2%; and `CC(C)CN1CCc2[nH]cnc2C12CCN(C(=O)c1cnn(C)c1)CC2`, with -4.68%.
The figure for `CCNc1ncc(C(=O)NCCc2csc(CSC)n2)cn1` is -5.63%; for `CCn1c(C2CCNCC2)nn(CCCc2ccccc2)c1=O` it is 1.4%.
Then `CCCN1CCN(C(=O)c2cnccn2)[C@H]2CS(=O)(=O)C[C@H]21`, with -19.8%.
For the molecule `COc1ccccc1OCc1cc(C(=O)N2CCN[C@H](C)C2)n[nH]1`, the cytotoxicity at 10 µM is -9.09%.
The figure for `COCc1cc(O)nc(C2CCCN(Cc3cc(OC)ccc3F)C2)n1` (stereo unspecified) is 4.42%; for `Cc1noc(C)c1CCC(=O)N1CCCN(Cc2cccs2)CC1` it is -3.39%.
Consider `Cc1ccc(-c2nnc(CN3CCn4c(nnc4C4CC4)C3)o2)cc1`, for which the cytotoxicity at 10 µM is -6.37%.
Then `COc1c(C2CCCN2Cc2nc(C3CC3)no2)c(C)nn1C` (stereo unspecified), with -1.79%; and `COc1cc(Cl)ccc1C(=O)NCc1nncn1C`, with -4.35%.
Take `CCCc1n[nH]c(C2CN(Cc3nnc(C4CC4)o3)CCO2)n1` (stereo unspecified): the cytotoxicity at 10 µM was -20.2%.
Then `COc1cccc(Nc2nc(-c3ccncc3)nc3c2CNCC3)c1`, with -6.61%; and `COc1cc(CNCC(C)O)cc(Cl)c1OCc1ccc(C)cc1` (stereo unspecified), with -5.23%; and `CCN1CCO[C@@H]2CN(C(=O)c3ccc4[nH]ccc4c3)CC[C@@H]2C1`, with -116%.
As to `CCCC(=O)Nc1ccc2c(c1)C1(CCOCC1)CN2CCOC`, the cytotoxicity at 10 µM is -104%.
Then `CO[C@H]1CCN(S(=O)(=O)c2cccnc2)[C@@H]2CN(CC3CC3)C[C@H]12`, with -73.5%.
